Experimental data reported in ChEMBL document CHEMBL4118104, “Design, Synthesis, and Evaluation of Orally Bioavailable Quinoline-Indole Derivatives as Innovative Multitarget-Directed Ligands: Promotion of Cell Proliferation in the Adult Murine Hippocampus for the Treatment of Alzheimer's Disease” (J Med Chem, 2018).

Key:
Format in all cases: ADME, organism-based
[1] = Initial plasma concentration in Sprague-Dawley rat at 5 mg/kg, iv administered as single dose by LC-MS/MS analysis
[2] = AUC (0 to t) in Sprague-Dawley rat at 5 mg/kg, iv administered as single dose by LC-MS/MS analysis; settings: in vivo
Method in brief: (§1)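 SD rats given 5 mg/kg intravenously, n = 3; pharmacokinetic parameters derived from plasma concentrations.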

[3] = Apparent volume of distribution in Sprague-Dawley rat at 5 mg/kg, iv administered as single dose by LC-MS/MS analysis; settings: in vivo, read-out: Vz; method in brief: as §1
[4] = MRT (0 to t) in Sprague-Dawley rat at 5 mg/kg, iv administered as single dose by LC-MS/MS analysis; settings: in vivo
[5] = Volume of distribution at steady state in Sprague-Dawley rat at 5 mg/kg, iv administered as single dose by LC-MS/MS analysis; settings: in vivo, read-out: Vdss
[6] = Half life in Sprague-Dawley rat at 30 mg/kg, po by LC-MS/MS analysis; settings: in vivo
[7] = Tmax in Sprague-Dawley rat at 30 mg/kg, po by LC-MS/MS analysis; settings: in vivo
Method in brief: (§2)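 SD rats given a single oral gavage dose of 30 mg/kg, n = 3; plasma levels by LC-MS/MS; bioavailability computed against the 5 mg/kg intravenous arm.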

[8] = AUC (0 to t) in Sprague-Dawley rat at 30 mg/kg, po by LC-MS/MS analysis; settings: in vivo
[9] = MRT (0 to t) in Sprague-Dawley rat at 30 mg/kg, po by LC-MS/MS analysis; settings: in vivo; method in brief: as §2
[10] = Oral bioavailability in Sprague-Dawley rat at 30 mg/kg by LC-MS/MS analysis; settings: in vivo; method in brief: as §2
[11] = Drug uptake in Sprague-Dawley rat plasma at 30 mg/kg, po after 1 hr by LC-MS/MS analysis
Method in brief: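 SD rats, single oral gavage 30 mg/kg, n = 3; plasma and brain drug levels taken 1 h after dosing, measured by LC-MS/MS.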

Compound Cl.Oc1ccc2[nH]c(-c3ccc4c(Cl)cc(Cl)c(O)c4n3)cc2c1 has a C0 [1] of 4930 ng/mL, an AUC(0-t) [2] of 2110 ng·h/mL and a Vd [3] of 2.49 L/kg. It also gave an MRT last [4] of 0.38 h, a Vd [5] of 0.954 L/kg and a half-life [6] of 3.58 h. For the same compound, the Tmax [7] was 0.5 h, the AUC(0-t) [8] was 1500 ng·h/mL and the MRT last [9] was 2.53 h. For the same compound, the bioavailability [10] was 14.1% and the concentration at 1 h [11] was 902 ng/g.
